CFTR F508del cor: CFTR F508del correction in bronchial cells; activity (quench increase), % at 7.58 µM; CFBE cells, YFP halide quenching; stimulated with forskolin plus potentiator P3; % fluorescence drop versus neutral controls; 350,000 compounds, 0.36% hits; AID 720511;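 active means mean added fluorescence quench of at least 8% versus neutral control, with both replicates also reaching 8%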;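 further: cells transiently co-express mutant CFTR-F508del with the halide-sensitive YFP; corrector assay measuring rescue of mutant channel to the surface after 24 h compound exposure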
SUMO1 PPI mod: SUMO1-SIM interaction modulation | P63165 | SUMO1 binding to a labelled peptide, TR-FRET, 1 h | inhibition, % at 20 µM | 360,000 compounds, 0.33% hits | AID 602429; in the data active means inhibition above about 37%
DNMT1 block: blocks human DNA methyltransferase DNMT1. P26358. DNMT1 molecular beacon, Hinp1I cleavage, fluorescence. inhibition (reported as % activation of signal), % at 10 µM. 360,000 compounds, 0.83% hits. AID 588458; in the data active means inhibition above about 50%
Target sequence (P26358 504-1616 limits assumed): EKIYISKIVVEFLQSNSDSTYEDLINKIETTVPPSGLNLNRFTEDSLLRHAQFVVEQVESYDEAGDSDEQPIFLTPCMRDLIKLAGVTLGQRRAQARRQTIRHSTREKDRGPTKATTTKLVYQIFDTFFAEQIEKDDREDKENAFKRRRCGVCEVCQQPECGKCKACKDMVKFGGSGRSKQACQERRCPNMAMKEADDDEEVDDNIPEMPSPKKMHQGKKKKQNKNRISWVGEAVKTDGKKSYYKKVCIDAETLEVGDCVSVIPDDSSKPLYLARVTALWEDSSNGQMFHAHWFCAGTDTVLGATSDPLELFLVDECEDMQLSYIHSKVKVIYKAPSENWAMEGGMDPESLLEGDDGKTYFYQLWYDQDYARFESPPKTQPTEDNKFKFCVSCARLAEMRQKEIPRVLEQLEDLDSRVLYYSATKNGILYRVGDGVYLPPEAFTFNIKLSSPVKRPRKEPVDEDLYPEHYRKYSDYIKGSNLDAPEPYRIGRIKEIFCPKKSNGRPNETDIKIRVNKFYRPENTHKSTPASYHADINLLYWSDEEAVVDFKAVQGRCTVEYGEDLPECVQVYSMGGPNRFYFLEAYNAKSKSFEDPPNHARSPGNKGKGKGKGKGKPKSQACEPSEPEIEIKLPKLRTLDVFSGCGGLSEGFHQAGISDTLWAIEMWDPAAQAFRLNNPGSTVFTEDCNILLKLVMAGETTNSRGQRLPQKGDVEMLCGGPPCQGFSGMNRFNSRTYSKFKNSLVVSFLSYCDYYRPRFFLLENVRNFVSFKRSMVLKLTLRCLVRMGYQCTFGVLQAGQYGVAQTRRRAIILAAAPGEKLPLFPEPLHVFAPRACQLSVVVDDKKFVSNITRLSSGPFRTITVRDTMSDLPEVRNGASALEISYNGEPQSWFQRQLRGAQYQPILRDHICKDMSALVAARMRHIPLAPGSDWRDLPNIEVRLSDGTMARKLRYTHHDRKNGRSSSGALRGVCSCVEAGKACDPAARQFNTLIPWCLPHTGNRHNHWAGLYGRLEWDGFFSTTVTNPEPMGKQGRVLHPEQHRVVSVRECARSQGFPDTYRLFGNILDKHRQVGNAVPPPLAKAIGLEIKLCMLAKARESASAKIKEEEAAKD
Scp-1 inhibitor: inhibitors of human Scp-1 phosphatase | AID 493091 | 340,000 compounds, 0.88% hits | Recombinant Scp1, phosphopeptide, malachite green phosphate absorbance | Q9GZU7 | inhibition, % at 20 µM;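 active means inhibition above about 50% at 20 µM, limit read from the data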;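 further: plate controls were DMSO wells with enzyme for no effect and wells lacking enzyme for full effect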
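Test system – truncated SCP-1 phosphatase (76-261aa) · Reagent – Phosphorylated 17-residue peptide substrate · Incubation – 45 min room-temperature reaction, 5 min colour, 30 min stabiliser · Detection – colorimetric phosphate reagent with accelerator and stabiliser, absorbance at 630 nm · Measure – % inhibition at 20 µM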
LMPTP inh: blocks human LMPTP phosphatase. 360,000 compounds, 0.22% hits. P24666. AID 651560. inhibition, % at 20 µM. recombinant LMPTP-A, OMFP fluorogenic substrate, fluorescence intensity;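 active means compounds that cut the enzyme signal by at least half of the control window in the single-dose screen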;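 further: plate controls were DMSO wells with enzyme plus substrate for no effect and substrate without enzyme for full effect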
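Assay system: LMPTP-A, protein tyrosine phosphatase of low molecular weight / Medium: pH 6.0 Bis-Tris buffer with DTT and Triton X-100 / Schedule: 50 min enzyme reaction at room temperature, protected from light / Measured by: endpoint fluorescence intensity from OMFP dephosphorylation / Read-out basis: % inhibition relative to no-enzyme and uninhibited control wells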
STEP block: blocks human striatal-enriched tyrosine phosphatase. P54829. recombinant STEP, OMFP fluorogenic substrate, fluorescence. inhibition, % at 20 µM. 360,000 compounds, 0.25% hits. AID 588621;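 active means inhibition at 20 µM, scaled per plate between control wells, above about 37%, limit read from the data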;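 further: 0% = DMSO with enzyme and substrate and 100% = substrate only without enzyme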
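material = STEP tyrosine phosphatase | reagent = fluorogenic phosphatase substrate OMFP at 25 µM final | doses = single compound dose of 20 µM, 1% DMSO final | schedule = 20 min reaction, room temperature, in the dark | measured by = fluorescence, 480/540 nm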
* = called active by the depositor; i = inactive; / = not tested or not shown; + = active, no number. The list is not random: actives were taken first. Their share in the collection is about 1.6%.

SMILES	CFTR F508del cor	SUMO1 PPI mod	DNMT1 block	Scp-1 inhibitor	LMPTP inh	STEP block
CCCNC(=O)[C@@H]1[C@@H](CO)[C@@H]2Cn3c(ccc(-c4cncnc4)c3=O)[C@@H]2N1C(=O)c1ccccc1F	2	/	/	/	/	/
CCOc1ccc(S(=O)(=O)NCc2cccnc2)cc1NC(=O)c1ccccc1	-1	4	2	27	0	-2
Cc1cccc(C)c1-n1nnnc1C(c1ccnc2ccccc12)N1CCN(CCN(C)C)CC1 (stereo unspecified)	-2	-3	/	/	-1	/
O=c1nc2s/c(=C\c3ccco3)c(=O)n2nc1Cc1ccc(F)cc1	/	1	3	77*	0	-1
Nc1ccc(-c2c3ccc(=O)cc-3oc3cc(O)ccc23)c(C(=O)O)c1	/	i	+	-2	11	-110
Cc1nn(-c2ccccc2)c(C)c1/C=N/n1c(-c2ccncc2)n[nH]c1=S	2	5	4	1	2	4
C[C@H]1CN([C@@H](C)CO)C(=O)c2cccc(NS(=O)(=O)c3ccc(Cl)cc3)c2O[C@H]1CN(C)C(=O)Nc1ccc2c(c1)OCO2	1	/	/	/	/	/
C[C@H]1CCCCO[C@H](CN(C)Cc2ccc(Cl)c(Cl)c2)[C@@H](C)CN([C@@H](C)CO)C(=O)c2cc(N(C)C)ccc2O1	3	/	/	/	/	/
CC(C)NC(=O)N(C)C[C@H]1Oc2ccc(NC(=O)Nc3ccc(F)cc3)cc2CC(=O)N([C@H](C)CO)C[C@@H]1C	4	/	/	/	/	/
CN(C)c1ccc(C=c2c3cc([N+](=O)[O-])ccc3n3c2cc(-c2ccccc2)[n+]3C)cc1	0	59*	36	4	68*	9
COc1cc(C2CC(=O)N(c3ccc(C)cc3)C(=O)C2)cc(OC)c1OC	10*	-1	-3	-3	-2	0
Cc1ccc2nc(-c3ccco3)c(CC3CCCCC3)n2c1	/	0	1	/	0	-1
CC1=NN(c2ccc(C(=O)O)c(N)c2)C(=O)C1	0	5	44	42	4	8
C[C@@H]1CCCCO[C@H](CN(C)Cc2ccc(C(=O)O)cc2)[C@@H](C)CN([C@H](C)CO)C(=O)c2cc(NS(=O)(=O)c3cccs3)ccc2O1	-2	/	/	/	/	/
O=C(O)c1ccccc1NS(=O)(=O)c1ccc(NN=Cc2cccc(Cl)c2)c([N+](=O)[O-])c1	-2	33	35	-13	83*	7
N#C/C(=C/c1cccn1-c1cccc(C(=O)O)c1)c1ccc(Cl)cc1	-3	-6	80*	33	8	6
Cc1ccc(-n2nc3ccc(NC(=O)c4ccco4)cc3n2)cc1	/	29	36	-12	3	3
CCOc1ccc2nc(NC3=NC(c4ccc(OC)cc4)CC(=O)N3)nc(C)c2c1 (stereo unspecified)	-8	6	-8	11	57*	86*
O=C(Nc1cccc(Br)c1)C1CCCC1	0	0	2	-11	1	0
C[C@@H](CN1C(=O)C(=O)NC[C@@H]1Cc1ccc(O)cc1)NC(=O)Cc1ccccc1	2	42*	-4	-3	3	14
CCCCCn1c(N)c(-c2nc3ccccc3s2)c2c([N+](=O)[O-])nn(CC)c(=O)c21	/	11	-3	-5	4	3
Cc1ccc(-c2cnc3c(c2)C(=O)N([C@@H](C)CO)C[C@@H](C)[C@H](CN(C)C(=O)c2ccc(F)cc2)O3)cc1	2	/	/	/	/	/
Cc1ccc(NC(=O)c2ccc(Cl)c(S(=O)(=O)Nc3c(C)n(C)n(-c4ccccc4)c3=O)c2)cc1Cl	12*	3	-4	-4	4	2
S=C(Nc1ccccc1Cl)NC1CCN(Cc2ccccc2)CC1	/	-1	-2	-3	-1	-2
CC(Oc1ccc2c(-c3ccccc3)cc(=O)oc2c1)C(=O)NC(Cc1c[nH]c2ccc(O)cc12)C(=O)O (stereo unspecified)	-3	-1	8	27	-1	-1
SMILES	CFTR F508del cor	SUMO1 PPI mod	DNMT1 block	Scp-1 inhibitor	LMPTP inh	STEP block
Cc1ccc(C(=O)NCCCNCCCNC(=O)c2ccc(C)nc2)cn1	/	0	-1	-3	-4	0
COc1cc(/C=C2/C(=O)NN(c3ccc(Cl)cc3)C2=O)cc(Br)c1O	-3	75*	48	35	65*	83*
COc1ccc(S(=O)(=O)NCc2cccnc2)cc1NC(=O)c1ccccc1C	3	21	53*	50	46	6
C[C@@H]1CN([C@H](C)CO)C(=O)c2cc(NS(=O)(=O)c3cccs3)ccc2O[C@@H]1CN(C)C(=O)NC1CCCCC1	3	/	/	/	/	/
C[C@H](CO)N1C[C@H](C)[C@@H](CN(C)S(=O)(=O)c2ccc(F)cc2)Oc2ccc(NC(=O)Nc3cccc4ccccc34)cc2C1=O	0	/	/	/	/	/
COc1ccccc1NS(=O)(=O)c1cc(C(=O)N2CCCC2)ccc1C	1	1	3	-5	-1	1
Cc1noc(C)c1NC(=O)Nc1ccc2c(c1)C(=O)N([C@@H](C)CO)C[C@@H](C)[C@@H](CN(C)Cc1ccc(C(=O)O)cc1)OCCCC[C@H](C)O2	4	/	/	/	/	/
COc1ccc(/C=N/NC(=O)c2c(C)nc3ccc(Br)cn23)cc1OC	10*	-6	1	8	-1	-1
Oc1cc2c(cc1O)C1c3ccc(O)c(O)c3OCC1(O)C2 (stereo unspecified)	-4	10	10	61*	3	4
NC1(C(=O)O)CC1	17*	-6	-14	-6	-2	-4
COc1cc(N(C)C)ccc1C=c1c2ccccc2n2c1cc(-c1ccccc1)[n+]2C	-2	-19	-14	5	90*	22
Cc1ccc(NC(=O)c2ccc(Br)o2)c([N+](=O)[O-])c1	-3	-14	1	0	0	1
CCN(C(=O)COC(=O)/C=C/c1c(C)nn(-c2ccccc2)c1C)c1c(N)n(Cc2ccccc2)c(=O)[nH]c1=O	10*	2	-3	-5	0	-2
COc1ccc(-c2noc(CCCC(=O)N3CCN(c4cc(C)ccc4C)CC3)n2)cc1	4	42*	-3	4	6	7
O=C1N=c2ccccc2=C1c1sc(Nc2ccc(O)cc2)nc1O	1	4	-1	80*	76*	42*
C[C@H]1CCCCO[C@@H](CN(C)C(=O)Nc2ccc(C(F)(F)F)cc2)[C@@H](C)CN([C@@H](C)CO)C(=O)c2cc(NC(=O)Nc3ccc(F)cc3)ccc2O1	8.3*	/	/	/	/	/
Cc1noc(C)c1S(=O)(=O)N(C)C[C@H]1OCCCC[C@@H](C)Oc2ccc(NS(=O)(=O)c3ccc(F)cc3)cc2C(=O)N([C@@H](C)CO)C[C@@H]1C	2	/	/	/	/	/
CC1=NNC(=O)C1CCC(=O)N/N=C/c1ccc(Cl)cc1 (stereo unspecified)	-1	-1	2	-1	1	5

Assay outcomes: PubChem, several laboratories
